According to ChEMBL document CHEMBL1144657, “Discovery of heterobicyclic templates for novel metabotropic glutamate receptor subtype 5 antagonists” (Bioorg Med Chem Lett, 2007):
Calls of active or inactive are those of the source. No cut-off for these calls is given here.

These compounds were tested against Metabotropic glutamate receptor 5 (Rattus norvegicus) (UniProt P31424) (assay: Displacement of [3H]MPEP from mGluR5 in rat brain membrane at 100 uM).
Format: cell membranes
In short: (§1)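 Binding was measured by the NIMH Psychoactive Drug Screening Program in rat brain membranes, with [3H]MPEP as the mGluR5 radioligand. Single-concentration screens are reported as percent inhibition of [3H]MPEP binding at 10 μM, and some compounds were also tested at 100 μM. For selected compounds, IC50 was determined using a previously published protocol.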

Sequence of Metabotropic glutamate receptor 5 (Rattus norvegicus) (P31424 21-1203 limits assumed): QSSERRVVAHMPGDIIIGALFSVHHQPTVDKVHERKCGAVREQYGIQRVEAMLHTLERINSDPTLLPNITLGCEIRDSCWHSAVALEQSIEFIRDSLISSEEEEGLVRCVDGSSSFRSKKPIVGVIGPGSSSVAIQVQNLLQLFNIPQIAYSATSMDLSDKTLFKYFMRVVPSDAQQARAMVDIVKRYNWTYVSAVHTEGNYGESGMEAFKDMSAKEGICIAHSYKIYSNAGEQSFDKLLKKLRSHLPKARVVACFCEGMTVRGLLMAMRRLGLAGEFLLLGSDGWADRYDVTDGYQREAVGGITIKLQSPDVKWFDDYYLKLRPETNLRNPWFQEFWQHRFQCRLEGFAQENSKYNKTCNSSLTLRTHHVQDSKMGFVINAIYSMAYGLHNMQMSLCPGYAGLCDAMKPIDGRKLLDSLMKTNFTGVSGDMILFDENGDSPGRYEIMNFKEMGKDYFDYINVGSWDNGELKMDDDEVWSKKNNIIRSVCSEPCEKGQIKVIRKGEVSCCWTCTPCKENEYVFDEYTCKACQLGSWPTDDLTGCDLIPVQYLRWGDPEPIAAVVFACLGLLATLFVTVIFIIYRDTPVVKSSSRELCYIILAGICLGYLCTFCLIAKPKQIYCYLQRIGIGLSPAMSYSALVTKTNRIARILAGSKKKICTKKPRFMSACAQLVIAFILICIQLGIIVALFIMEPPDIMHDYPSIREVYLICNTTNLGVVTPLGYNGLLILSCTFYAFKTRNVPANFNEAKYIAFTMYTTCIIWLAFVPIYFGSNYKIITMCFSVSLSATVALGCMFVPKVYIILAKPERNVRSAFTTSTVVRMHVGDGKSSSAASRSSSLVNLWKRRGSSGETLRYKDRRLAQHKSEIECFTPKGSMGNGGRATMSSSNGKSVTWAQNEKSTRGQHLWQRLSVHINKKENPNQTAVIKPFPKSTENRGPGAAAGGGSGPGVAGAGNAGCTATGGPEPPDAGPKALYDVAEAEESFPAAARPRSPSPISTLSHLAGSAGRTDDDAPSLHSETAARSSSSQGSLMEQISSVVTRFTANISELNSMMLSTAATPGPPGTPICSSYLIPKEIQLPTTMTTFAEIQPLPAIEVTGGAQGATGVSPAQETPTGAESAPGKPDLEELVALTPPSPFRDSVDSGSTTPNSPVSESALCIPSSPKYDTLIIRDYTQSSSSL

SMILES	Activity
Cc1nc2cc(-c3ccccc3)ccc2s1	inactive
Cc1nc2cc(-c3ccc(F)cc3)ccc2s1	inactive

Each compound was assayed against Metabotropic glutamate receptor 5 (Rattus norvegicus) (UniProt P31424) (assay: Displacement of [3H]MPEP from mGluR5 in rat brain membrane at 10 uM).
Format: cell membranes
In short: as §1

SMILES	Activity
COc1ccnc(-c2ccc3sc(C)nc3c2)n1	39%
Cc1ccc2ccc(-c3ccccc3)cc2n1	50%
Cc1nc2nc(-c3ccccc3)sc2cc1Br	1%
Cc1nc2nc(-c3ccccc3)sc2cc1-c1cccc(Cl)c1	1%
Cc1nc2cc(-c3ncccn3)ccc2s1	29%
Cc1nc2nc(-c3ccccc3)sc2cc1-c1ccc(F)cc1	3%
Cc1ccc2ccc(-c3cccs3)cc2n1	< 1%
Cc1ccc2sc(-c3ccccc3)nc2n1	16%
Cc1ccc2nc(-c3ccccc3)n(C)c2n1	< 1%
Cc1cccc(-c2ccc3sc(C)nc3c2)n1	17%
Cc1ccc2ccc(-c3ccccn3)cc2n1	28%
Cc1ccc2ccc(-c3ncc(F)cn3)cc2n1	> 1%
Cc1ccc(-c2ccc3ccc(C)nc3c2)nc1	9%
Cc1ccc2nc(-c3ccccc3)n(CC3CC3)c2n1	< 1%
Cc1nc2nc(-c3ccccc3)sc2cc1-c1cccc(C#N)c1	13%
COc1cc2sc(-c3ccccc3)nc2nc1C	< 1%

These compounds were tested against Metabotropic glutamate receptor 5 (Rattus norvegicus, UniProt P31424) (assay: Displacement of [3H]MPEP from mGluR5 in rat brain membrane).
Sequence of Metabotropic glutamate receptor 5 (P31424 whole entry): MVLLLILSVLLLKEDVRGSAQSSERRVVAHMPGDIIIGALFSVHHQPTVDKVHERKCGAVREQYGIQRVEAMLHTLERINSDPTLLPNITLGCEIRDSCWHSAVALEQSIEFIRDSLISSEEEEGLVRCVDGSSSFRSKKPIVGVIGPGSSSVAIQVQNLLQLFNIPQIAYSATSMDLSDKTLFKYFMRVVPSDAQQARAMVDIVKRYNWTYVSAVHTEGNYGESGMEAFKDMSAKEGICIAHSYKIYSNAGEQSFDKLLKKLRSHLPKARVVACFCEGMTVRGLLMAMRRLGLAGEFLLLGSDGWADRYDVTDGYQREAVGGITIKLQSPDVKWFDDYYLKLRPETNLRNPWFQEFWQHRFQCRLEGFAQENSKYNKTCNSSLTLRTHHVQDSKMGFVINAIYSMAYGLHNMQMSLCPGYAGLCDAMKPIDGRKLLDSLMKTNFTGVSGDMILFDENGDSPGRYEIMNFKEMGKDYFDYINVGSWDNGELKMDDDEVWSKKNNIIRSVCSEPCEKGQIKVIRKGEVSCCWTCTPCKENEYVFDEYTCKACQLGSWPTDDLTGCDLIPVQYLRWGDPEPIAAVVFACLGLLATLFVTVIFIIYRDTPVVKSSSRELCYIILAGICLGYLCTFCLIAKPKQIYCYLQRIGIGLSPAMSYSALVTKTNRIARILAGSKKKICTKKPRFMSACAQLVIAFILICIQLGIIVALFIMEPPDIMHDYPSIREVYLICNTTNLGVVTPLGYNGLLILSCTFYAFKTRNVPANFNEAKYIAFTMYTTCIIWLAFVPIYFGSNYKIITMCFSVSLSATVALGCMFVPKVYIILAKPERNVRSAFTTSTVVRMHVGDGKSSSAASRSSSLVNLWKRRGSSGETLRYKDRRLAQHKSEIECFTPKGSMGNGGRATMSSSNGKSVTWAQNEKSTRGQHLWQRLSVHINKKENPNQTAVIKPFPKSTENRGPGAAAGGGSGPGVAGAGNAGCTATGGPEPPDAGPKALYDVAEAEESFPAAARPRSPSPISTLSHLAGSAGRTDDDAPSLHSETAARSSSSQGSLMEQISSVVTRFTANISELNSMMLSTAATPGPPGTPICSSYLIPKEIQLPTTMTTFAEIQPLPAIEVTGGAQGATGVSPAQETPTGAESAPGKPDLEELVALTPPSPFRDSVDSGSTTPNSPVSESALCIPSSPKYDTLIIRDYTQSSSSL
Format: cell membranes

SMILES	Ki	IC50
Cc1ccc2c(n1)nc(-c1ccccc1)n2Cc1ccccc1	> 10 µM	
COc1cc(OC)nc(-c2ccc3ccc(C)nc3c2)n1	5.43 µM	
COc1cccc(-c2ccc3sc(C)nc3c2)c1		43.1 µM
Cc1ccc2ccc(-c3cccc(C#N)c3)cc2n1	0.11 µM	
Cc1ccc2[nH]c(-c3ccccc3)nc2n1	> 10 µM	
Cc1ccc2nc(-c3ccccc3)n(Cc3ccccc3)c2n1	> 10 µM	
COc1ccnc(-c2ccc3ccc(C)nc3c2)n1	1.55 µM	
Cc1ccc2ccc(-c3ncccn3)cc2n1	> 20 µM	
Cc1nc2cc(-c3cccc(C#N)c3)ccc2s1	2.1 µM	
Cc1ccc2ccc(-c3cnccn3)cc2n1	> 60 µM	
Cc1nc2cc(-c3cccc(Cl)c3)ccc2s1		43.4 µM
Cc1nc2nc(-c3ccccc3)sc2cc1-c1ccccc1		33.5 µM
Cc1nc2nc(-c3ccccc3)sc2cc1-c1cccs1	> 10 µM	
Cc1cc(C)nc(-c2ccc3ccc(C)nc3c2)n1	2.09 µM	
